Data reported in ChEMBL document CHEMBL5126673, “Inhibition of β-Amyloid Aggregation in Alzheimer's Disease: The Key Role of (Pro)electrophilic Warheads” (ACS Med Chem Lett, 2022).
The source made the active and inactive calls. No cut-off for these calls is given here.

What was measured:
[1] = Electrochemical behavior of compound assessed as half wave redox potential in 0.2 M phosphate buffer using Ag/AgCl reference electrode by cyclic voltammetry; type: physicochemical
[2] = molecular target: T1, Amyloid-beta precursor protein (Homo sapiens, UniProt P05067); assay: Inhibition of HFIP-pretreated amyloid beta (1 to 42 ) (unknown origin) self aggregation at 50 uM after 24 hrs by LC-MS/MS analysis relative to control
In short: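 Aβ42 at 50 μM incubated under the ThT assay conditions with or without compound at 50 μM (1:1). Residual monomeric Aβ42 was quantified by MS, and % inhibition was taken against compound-free samples.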

[3] = molecular target: T1, Amyloid-beta precursor protein; assay: Binding affinity to HFIP-pretreated amyloid beta (1 to 42) (unknown origin) assessed as lys16-adduct formation by measuring increase in molecular mass at 50 uM measured at 24 hrs by LC-MS/MS analysis
In short: (§1)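 Aβ42 at 50 μM co-incubated with test compound at 50 μM (1:1) under the ThT assay conditions. Deconvoluted mass spectra were taken at 0, 6 and 24 h. Adducts were scored as new higher-mass species, i.e. mass increments over Aβ42.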

[4] = Electrochemical behavior of compound assessed as anodic peak for oxidation of catechol group in 0.2 M phosphate buffer using Ag/AgCl reference electrode by cyclic voltammetry; type: physicochemical
[5] = Reversible electrochemical behavior of compound assessed as cathodic peak for reconversion of ortho-benzoquinone in 0.2 M phosphate buffer using Ag/AgCl reference electrode by cyclic voltammetry; type: physicochemical
[6] = molecular target: T1, Amyloid-beta precursor protein; assay: Inhibition of HFIP-pretreated amyloid beta (1 to 42 ) (unknown origin) self aggregation assessed as increase in protein oxidation at 50 uM after 24 hrs by LC-MS/MS analysis
In short: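 Aβ42 incubated with or without compound at an equimolar level under the ThT assay conditions. Oxidized Aβ42 was followed by MS as the ratio of the oxidized-Aβ42 signal to the reserpine internal-standard signal, plotted against incubation time.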

[7] = molecular target: T1, Amyloid-beta precursor protein; assay: Binding affinity to HFIP-pretreated amyloid beta (1 to 42) (unknown origin) assessed as lys16-adduct formation by measuring increase in molecular mass at 50 uM measured up to 6 hrs by LC-MS/MS analysis; in short: as §1
[8] = molecular target: T1, Amyloid-beta precursor protein; assay: Inhibition of HFIP-pretreated amyloid beta (1 to 42 ) (unknown origin) self aggregation at 50 uM after 24 hrs by thioflavin-T fluorescence method relative to control
In short: (§2)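 Self-aggregation of 50 μM Aβ42 was measured by ThT fluorescence. Single-point % inhibition used compound at 50 μM (1:1 with Aβ42). IC50 was determined where inhibition exceeded 50%. Values are the mean of two independent experiments, each run in duplicate, ± SEM.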

SH-SY5Y [9] = assay: Cytotoxicity against human SH-SY5Y cells assessed as reduction in cell viability at 10 uM measured after 24 hrs by MTT assay relative to control; type: toxicity, cell-based
In short: (§3)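 Human neuroblastoma SH-SY5Y cells were treated with compound at 5 and 10 μM for 24 h. Viability was read by MTT assay.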

SH-SY5Y [10] = assay: Cytotoxicity against human SH-SY5Y cells assessed as reduction in cell viability at 5 to 10 uM measured after 24 hrs by MTT assay; type: toxicity, cell-based; conditions: dose 5-10 µM; in short: as §3
[11] = molecular target: T1, Amyloid-beta precursor protein; assay: Inhibition of HFIP-pretreated amyloid beta (1 to 42) (unknown origin) self aggregation after 24 hrs by thioflavin-T fluorescence method; in short: as §2

T1 sequence (P05067 whole entry): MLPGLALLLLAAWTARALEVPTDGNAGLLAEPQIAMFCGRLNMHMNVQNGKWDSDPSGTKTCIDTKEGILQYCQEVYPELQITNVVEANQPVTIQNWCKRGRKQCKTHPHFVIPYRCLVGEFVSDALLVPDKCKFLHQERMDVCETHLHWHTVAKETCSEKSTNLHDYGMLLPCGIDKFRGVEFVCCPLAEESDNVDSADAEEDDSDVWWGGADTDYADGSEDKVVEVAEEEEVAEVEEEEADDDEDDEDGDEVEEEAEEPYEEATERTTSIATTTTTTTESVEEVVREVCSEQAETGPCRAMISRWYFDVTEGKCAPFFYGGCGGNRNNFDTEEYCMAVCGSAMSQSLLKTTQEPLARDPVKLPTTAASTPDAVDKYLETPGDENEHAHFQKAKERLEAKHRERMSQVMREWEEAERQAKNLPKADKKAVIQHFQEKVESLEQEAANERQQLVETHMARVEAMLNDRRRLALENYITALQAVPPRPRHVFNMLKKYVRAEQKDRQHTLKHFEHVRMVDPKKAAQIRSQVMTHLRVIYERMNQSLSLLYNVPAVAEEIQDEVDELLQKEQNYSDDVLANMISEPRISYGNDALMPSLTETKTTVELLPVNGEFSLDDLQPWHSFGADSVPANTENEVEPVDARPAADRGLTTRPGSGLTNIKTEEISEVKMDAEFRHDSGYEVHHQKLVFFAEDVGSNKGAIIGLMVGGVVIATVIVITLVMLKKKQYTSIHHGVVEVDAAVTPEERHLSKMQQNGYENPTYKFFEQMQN

Activity [1]	inhibition [2]	Activity [3]	Ep [4]	Activity [5]	inhibition [6]	Activity [7]	inhibition [8]	IC50 [11]	SMILES	Activity (SH-SY5Y [9])	Activity (SH-SY5Y [10])
0.1 V	43.6%	268 Da	0.32 V	Active	Active	232 Da	> 90%	–	CCCSC(=O)/C=C/c1cc(O)ccc1O	> 50%	–
0.66 V	< 10%	–	0.76 V	Active	–	–	< 10%	–	CCCSC(=O)/C=C/c1cc(O)cc(O)c1	–	Non-Toxic
0.1 V	–	–	0.19 V	Active	–	–	> 90%	3.99 µM	CCCSC(=O)/C=C/c1ccc(O)c(O)c1	–	Non-Toxic
